# Assay outcomes deposited in PubChem BioAssay by several laboratories.
# SKN-1 inh: blocks SKN-1 activity in C. elegans; C. elegans VP596 Pgst-4::GFP/RFP ratio, acrylamide-induced, 24 h; inhibition, % at 21.8 µM; 0.49% of 360,000 active; AID 624304;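 active = interference check ratio from 0.5 to 1.5 plus GFP to RFP signal ratio inhibition reaching or exceeding a fixed threshold, cut at about 30% in these data, passing the limit was not always enough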
# DAGLB inh: blocks human DAGLB lipase activity; 0.059% of 340,000 active; inhibition, % at 5.17 µM; HEK293T DAGLB membrane lysate, EnzChek fluorogenic substrate; AID 504411; in the data active = inhibition above about 34%;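 also: 0% = enzyme with vehicle and 100% = wells lacking enzyme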
# MT1-MMP act inh: MT1-MMP (human) activation inhibition; 0.061% of 360,000 active; HT1080 RFP-PRO-GFP cells, GFP/RFP ratio fluorescence, overnight; percent of plate control window, DMSO zero; GFP/RFP ratio change, % at 20 µM;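 active = GFP/RFP ratio change of at least 30% with cell ATP level not reduced by more than half and red fluorescence within 50% of control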
#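 Test system: HT1080 cells expressing an RFP-PRO-GFP fluorescent reporter construct / Compound dosing: single-point 20 µM compound, 1% DMSO / Schedule: cells overnight before dosing, compound overnight, 37 °C, 5% CO2 / Evaluation: GFP/RFP fluorescence ratio / Control set: DMSO and RFP-L50D-GFP cell wells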
# FAS-TE inh: FAS thioesterase (human) inhibition. inhibition, % at 15 µM. 0.67% of 360,000 active. recombinant FAS-TE, OMFH fluorogenic substrate, fluorescence endpoint. AID 602261. P49327;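 active = compounds whose normalised, plate-corrected inhibition of enzyme fluorescence in the single-dose primary screen is 50% or more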;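 also: 0% = DMSO with enzyme and 100% = substrate without enzyme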
# Target sequence (P49327 whole entry, looked up): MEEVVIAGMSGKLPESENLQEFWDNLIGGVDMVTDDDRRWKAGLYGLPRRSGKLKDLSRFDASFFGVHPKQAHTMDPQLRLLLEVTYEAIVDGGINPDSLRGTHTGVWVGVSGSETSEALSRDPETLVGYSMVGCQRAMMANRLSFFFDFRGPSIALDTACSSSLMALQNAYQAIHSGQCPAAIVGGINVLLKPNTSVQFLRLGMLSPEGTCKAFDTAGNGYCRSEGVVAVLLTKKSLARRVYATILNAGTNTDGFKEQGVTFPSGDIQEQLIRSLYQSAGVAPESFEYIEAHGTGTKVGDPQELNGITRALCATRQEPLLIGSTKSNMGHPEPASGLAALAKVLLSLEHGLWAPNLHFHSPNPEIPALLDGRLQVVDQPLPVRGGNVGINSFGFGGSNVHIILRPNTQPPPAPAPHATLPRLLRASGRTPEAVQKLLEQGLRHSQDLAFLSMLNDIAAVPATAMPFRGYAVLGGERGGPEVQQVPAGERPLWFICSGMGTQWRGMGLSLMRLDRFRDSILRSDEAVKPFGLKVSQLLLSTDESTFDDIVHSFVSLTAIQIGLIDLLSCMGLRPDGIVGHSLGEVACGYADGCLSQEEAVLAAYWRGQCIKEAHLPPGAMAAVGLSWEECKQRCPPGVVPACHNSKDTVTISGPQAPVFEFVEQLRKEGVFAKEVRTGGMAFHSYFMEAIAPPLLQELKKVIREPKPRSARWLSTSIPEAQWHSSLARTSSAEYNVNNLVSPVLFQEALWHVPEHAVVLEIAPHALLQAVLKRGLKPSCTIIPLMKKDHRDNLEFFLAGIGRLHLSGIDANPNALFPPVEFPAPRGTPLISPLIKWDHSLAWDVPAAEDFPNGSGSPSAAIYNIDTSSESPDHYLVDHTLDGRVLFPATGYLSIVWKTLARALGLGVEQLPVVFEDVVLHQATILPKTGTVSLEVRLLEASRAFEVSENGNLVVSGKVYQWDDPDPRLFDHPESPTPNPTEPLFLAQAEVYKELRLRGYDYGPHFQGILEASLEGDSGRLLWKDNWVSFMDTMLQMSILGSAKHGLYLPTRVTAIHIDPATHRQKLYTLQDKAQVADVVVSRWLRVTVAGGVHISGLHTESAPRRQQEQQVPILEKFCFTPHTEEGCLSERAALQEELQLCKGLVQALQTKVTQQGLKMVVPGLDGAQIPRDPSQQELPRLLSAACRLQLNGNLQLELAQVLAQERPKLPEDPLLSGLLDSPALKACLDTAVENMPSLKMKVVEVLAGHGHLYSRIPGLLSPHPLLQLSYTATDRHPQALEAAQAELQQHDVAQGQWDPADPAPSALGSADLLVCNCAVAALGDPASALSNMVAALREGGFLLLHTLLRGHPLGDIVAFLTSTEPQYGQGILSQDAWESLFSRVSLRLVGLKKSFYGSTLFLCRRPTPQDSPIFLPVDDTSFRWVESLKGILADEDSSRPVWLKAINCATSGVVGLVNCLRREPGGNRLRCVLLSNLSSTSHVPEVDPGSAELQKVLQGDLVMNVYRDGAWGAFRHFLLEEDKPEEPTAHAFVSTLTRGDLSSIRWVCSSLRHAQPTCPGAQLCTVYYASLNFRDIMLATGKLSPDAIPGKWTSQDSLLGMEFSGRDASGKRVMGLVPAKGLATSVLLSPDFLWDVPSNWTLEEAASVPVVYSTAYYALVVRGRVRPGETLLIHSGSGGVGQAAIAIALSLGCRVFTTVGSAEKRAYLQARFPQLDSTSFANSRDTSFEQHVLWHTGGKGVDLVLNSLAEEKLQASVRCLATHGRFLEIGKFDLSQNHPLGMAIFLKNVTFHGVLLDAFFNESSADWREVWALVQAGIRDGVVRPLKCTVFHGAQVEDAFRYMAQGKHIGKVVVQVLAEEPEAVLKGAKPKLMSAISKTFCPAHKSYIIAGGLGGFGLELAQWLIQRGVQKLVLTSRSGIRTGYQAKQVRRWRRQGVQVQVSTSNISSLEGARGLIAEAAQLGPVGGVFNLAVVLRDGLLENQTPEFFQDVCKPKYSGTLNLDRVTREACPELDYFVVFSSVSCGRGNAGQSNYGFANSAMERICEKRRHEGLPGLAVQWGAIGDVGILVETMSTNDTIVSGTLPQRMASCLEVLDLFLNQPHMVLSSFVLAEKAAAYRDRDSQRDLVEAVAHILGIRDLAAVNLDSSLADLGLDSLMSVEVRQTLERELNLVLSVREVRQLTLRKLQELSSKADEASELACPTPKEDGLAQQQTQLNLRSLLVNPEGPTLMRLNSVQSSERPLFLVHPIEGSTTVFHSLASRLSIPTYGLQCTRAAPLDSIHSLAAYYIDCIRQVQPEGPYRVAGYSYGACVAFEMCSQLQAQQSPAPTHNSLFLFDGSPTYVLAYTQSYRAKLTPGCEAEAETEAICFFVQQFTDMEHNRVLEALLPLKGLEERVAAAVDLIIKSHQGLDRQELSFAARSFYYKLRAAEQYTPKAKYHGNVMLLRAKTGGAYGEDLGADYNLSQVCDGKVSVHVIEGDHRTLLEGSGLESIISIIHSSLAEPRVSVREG
# iPSC survival up: increases survival of single human iPS cells; hiPSC single-cell survival, ATPlite luminescence; 100% = ROCK inhibitor wells, 0% = DMSO; survival enhancement, % at 20 µM; 0.044% of 360,000 active; AID 602274; in the data active = survival enhancement above about 18%;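 also: cells exposed to compounds for 16 hours before the ATP read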
# * marks the source's active call; other numbers are inactive results; . = no result given. Rows were chosen to be rich in hits. Some 1.3% of all compounds tested hit in one or more screens of this group.
SMILES,SKN-1 inh,DAGLB inh,MT1-MMP act inh,FAS-TE inh,iPSC survival up
O=c1c2ccccc2oc2c1ccc1ccccc12,27,-14,-2,8,1
CN(C)S(=O)(=O)c1cccc(NC(=O)CCNC(=O)c2ccccc2Cl)c1,9,1,0,-11,2
CC(/C=N/Nc1ncc(C)c(=O)[nH]1)=C\c1ccccc1,41*,3,-2,-6,-3
O=C1CCC(C(=O)OCC(=O)Nc2ccc(SC(F)F)cc2)=NN1,0,3,-1,-8,1
C=C1CCC[C@]2(C)C[C@H]3OC(=O)C(CNCCN(C)C)[C@H]3CC12 (some centres undefined),37*,0,-4,1,1
COC(=O)[C@]1(CC(C)C)N[C@H](c2ccc(-c3ccc(Cl)c(Cl)c3)cc2)[C@@H]2C(=O)N(C)C(=O)[C@@H]21,-1,-4,13,61*,-4
C(=C\c1nnc(-c2cccs2)o1)/c1ccccc1,77*,-12,-2,14,1
Cc1ccc(N=C2NC(=O)/C(=C\c3ccc(C)s3)S2)cc1,38*,-1,-11,-10,0
CC1CC(C)CN(C(=O)c2ccncc2)C1 (centres undefined),32,-1,-3,-2,-2
C(=N\N(c1ccccc1)c1ccccc1)/c1ccc(N2CCOCC2)s1,-2,1,-14,44,0
COC(=O)c1c2c(nc3ccccc13)CCC2,41*,1,-7,-9,-3
COc1ccc(-c2cc(=O)oc3cc(OCC(=O)N(C)C)ccc23)cc1,37*,-1,-8,-1,0
Clc1ccccc1/C=C/c1nc(-c2cccnc2)no1,39*,-5,-5,1,0
COCc1cn(CC(C)n2c(=O)c3ccccc3n2Cc2cc(C(C)C)no2)nn1 (centres undefined),4,.,8,.,.
O=c1c2ccccc2ccc2ccccc12,35*,-9,-3,10,3
Brc1ccc(-c2nc(-c3ccccn3)no2)o1,44*,-1,0,-6,-3
Cc1noc(C)c1NC(=O)N(C)C[C@H]1Oc2c(NC(=O)Nc3ccc(C(F)(F)F)cc3)cccc2C(=O)N([C@H](C)CO)C[C@@H]1C,0,-5,0,23,-1
COc1ccccc1/C=C/C=N/N1CCN(Cc2ccc(Cl)cc2)CC1,36*,-10,4,25,-2
CCN1C/C(=C\c2cccc([N+](=O)[O-])c2)C(=O)/C(=C/c2cccc([N+](=O)[O-])c2)C1,8,3,-17,4,56*
Cc1ccc(-c2csc(N/N=C/c3ccco3)n2)cc1,60*,1,-9,16,6
CCCNC(=O)C1(C)CCN(C(=O)c2ccc3snnc3c2)C1 (centres undefined),2,.,-1,-2,-2
Fc1cccc(F)c1-n1c(CN2CCCC2)csc1=S,-1,-1,1,0,-1
Cc1cc(=O)n(Nc2ccccc2)c(O)c1C#N,10,2,-7,-7,-2
COc1cccc(C2C(C(=O)NCc3ccccc3)=C(C)Nc3ncnn32)c1 (centres undefined),-14,-1,-5,-10,4
COCCCn1c(SCC(N)=O)nnc1-c1ccccc1,6,-2,2,-5,-3
SMILES,SKN-1 inh,DAGLB inh,MT1-MMP act inh,FAS-TE inh,iPSC survival up
O=[N+]([O-])c1ccc(COc2ccc(CN3CCCCC3)cc2)cc1,40*,-1,6,-3,-2
Cc1nc2c(N)nn(C)c2nc1C,-3,-8,-3,-7,4
CNc1nc(-c2ccccc2)c2sccc2n1,-3,.,-2,3,4
Cc1ccccc1-c1nnc(-c2ccccc2C)o1,46*,-16,0,3,0
COc1ccc(C2Nc3ccccc3C(=O)N2Cc2ccco2)cc1COc1ccc(F)cc1 (centres undefined),43*,-2,-13,24,-2
Cc1ccccc1-c1nnc(-c2cccc3ccccc23)o1,18,-1,-5,24,-4
N#Cc1cc(-c2ccccc2)nn1-c1ccccc1,35*,-7,1,15,-1
C1CCN(c2nc3nonc3nc2N2CCCC2)C1,-11,-3,-3,-9,22*
O=C(NC1CCCCC1)N(Cc1nc2ccccc2c(=O)[nH]1)C1CCCCC1,9,1,0,6,28*
Cc1noc(C)c1C(=O)OCC(=O)NCc1ccccc1,9,-2,4,-2,0
C[C@H](CO)N1C[C@H](C)[C@@H](CN(C)S(=O)(=O)c2ccccc2)Oc2ccc(NC(=O)Nc3ccccc3)cc2C1=O,-13,-1,1,6,0
CCC1CCCCN1C(=O)CCn1c(=O)oc2ccccc21 (centres undefined),-3,0,2,-11,0
CCOc1cc(CNCC(C)C)cc(Cl)c1OCc1ccccc1,19,-4,-2,-5,2
CC(C)Nc1ncnc2c1ncn2[C@H]1CN(C2CCCC2)C[C@@H](CO)O1,10,.,3,-6,3
COc1cc(/C=N/NC(=O)Cc2csc(C)n2)ccc1OCC(C)C,-1,-3,-2,1,0
COc1ccc(NC(=O)/C(Cl)=C(/Cl)S(=O)(=O)Cc2ccc(C)cc2)cn1,20,13,2,47,23*
Cc1ccsc1C(=O)N1CCC1(C)C(=O)NS(=O)(=O)c1ccc(C#N)cc1 (centres undefined),2,.,2,-7,0
CCCCCCn1cc(CN2CC(N3CCN(CCO)CC3)CS2(=O)=O)nn1 (centres undefined),12,.,4,-9,2
O=C1C(=Cc2ccccn2)CCc2ccccc21,39*,-3,1,-4,-3
COc1cc(/C=C2\SC(=O)N(c3cccc(Cl)c3)C2=O)cc([N+](=O)[O-])c1O,8,16,19,35,0
Cc1[nH]c2ccccc2c1C(=O)/C=C/c1ccccc1,53*,-5,-11,4,-1
O=c1/c(=C/c2ccc(O)c([N+](=O)[O-])c2)sc2nc3ccccc3n12,-2,.,2,10,-1
COc1ccc2c(c1)CSC(c1ccccc1)C2=O (centres undefined),16,-4,-5,5,-2
O=C(O)Cn1c(SCCOc2ccccc2)nc2ccccc21,-2,1,-2,4,-2
c1ccc(Nc2nc(-c3cccs3)cs2)nc1,72*,-1,-4,12,-3
NCCNc1ccc(C(=O)N2c3ccccc3Sc3ccccc32)cc1[N+](=O)[O-],14,2,0,-55,0
COCCNC(=S)N(C)[C@H]1C[C@H]2c3cc(-c4ccccc4)ccc3CCN2C(=O)[C@H]1[C@H](C)O,-3,3,8,1,1
